# Test results reported in ChEMBL document CHEMBL5104156, “Development of subtype-selective covalent ligands for the adenosine A2B receptor by tuning the reactive group” (RSC Med Chem, 2022).
# The source made the active and inactive calls. The rule behind the calls is not given here.
# Legend:
# Type in all cases: cell membranes
# Adenosine receptor A2b [1] = target: T1, Adenosine receptor A2b (Homo sapiens, UniProt P29275); assay: Displacement of [3H]PSB-603 from human adenosine A2B receptor expressed in CHO cell membrane and measured after 0.5 hrs by radioligand displacement assay
# T1 sequence (P29275 whole entry): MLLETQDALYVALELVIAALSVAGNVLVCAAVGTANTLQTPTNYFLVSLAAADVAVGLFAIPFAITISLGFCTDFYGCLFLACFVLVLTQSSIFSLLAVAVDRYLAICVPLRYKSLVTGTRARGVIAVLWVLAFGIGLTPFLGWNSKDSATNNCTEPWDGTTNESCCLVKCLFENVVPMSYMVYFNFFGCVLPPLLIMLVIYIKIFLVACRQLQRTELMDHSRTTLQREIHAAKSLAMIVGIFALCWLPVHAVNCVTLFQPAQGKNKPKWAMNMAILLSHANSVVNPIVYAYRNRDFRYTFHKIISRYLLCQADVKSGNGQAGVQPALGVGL
# Adenosine receptor A2b [2] = target: T1, Adenosine receptor A2b; assay: Displacement of [3H]PSB-603 from human adenosine A2B receptor expressed in CHO cell membrane preincubated for 4 hrs followed by [3H]PSB-603 addition and measured after 0.5 hrs by radioligand displacement assay
# [3] = target: T2, Adenosine receptor A2b (Homo sapiens) (UniProt P29275); assay: Ratio of Ki for displacement of [3H]PSB-603 from human adenosine A2B receptor expressed in CHO cell membrane to Ki for displacement of [3H]PSB-603 from human adenosine A2B receptor expressed in CHO cell membrane preincubated for 4hrs
# T2 sequence (whole entry): T1 sequence (P29275 whole entry)
# Method in brief: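 CHO-spap-hA2BAR membranes (30 µg protein) in 50 mM Tris-HCl pH 7.4 with 0.1% CHAPS. Nonspecific binding was set with 10 µM ZM241385. Filtration was followed by scintillation counting.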
# [4] = target: Adenosine receptor A2a (Homo sapiens) (UniProt P29274); assay: Displacement of [3H]ZM241385 from human adenosine A2A receptor expressed in HEK293 cell membrane at 1 uM and measured after 0.5 hrs by radioligand displacement assay
# Chain of Adenosine receptor A2a (Homo sapiens) (P29274 whole entry): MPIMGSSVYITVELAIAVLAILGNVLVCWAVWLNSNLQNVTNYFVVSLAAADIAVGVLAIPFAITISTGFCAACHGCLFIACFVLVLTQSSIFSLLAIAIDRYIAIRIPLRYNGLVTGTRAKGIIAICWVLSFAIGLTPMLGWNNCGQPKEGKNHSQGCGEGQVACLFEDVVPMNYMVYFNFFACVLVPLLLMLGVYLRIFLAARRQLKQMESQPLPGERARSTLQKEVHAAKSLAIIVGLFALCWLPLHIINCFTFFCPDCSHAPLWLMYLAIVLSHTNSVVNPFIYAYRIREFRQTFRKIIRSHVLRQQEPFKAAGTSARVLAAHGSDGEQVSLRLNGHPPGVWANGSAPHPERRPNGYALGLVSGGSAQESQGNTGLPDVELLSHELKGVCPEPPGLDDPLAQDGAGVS
# [5] = target: T3, Adenosine receptor A1 (Homo sapiens) (UniProt P30542); assay: Displacement of [3H]DPCPX from human adenosine A1 receptor expressed in CHO cell membrane at 1 uM and measured after 0.5 hrs by radioligand displacement assay
# T3 sequence (whole entry): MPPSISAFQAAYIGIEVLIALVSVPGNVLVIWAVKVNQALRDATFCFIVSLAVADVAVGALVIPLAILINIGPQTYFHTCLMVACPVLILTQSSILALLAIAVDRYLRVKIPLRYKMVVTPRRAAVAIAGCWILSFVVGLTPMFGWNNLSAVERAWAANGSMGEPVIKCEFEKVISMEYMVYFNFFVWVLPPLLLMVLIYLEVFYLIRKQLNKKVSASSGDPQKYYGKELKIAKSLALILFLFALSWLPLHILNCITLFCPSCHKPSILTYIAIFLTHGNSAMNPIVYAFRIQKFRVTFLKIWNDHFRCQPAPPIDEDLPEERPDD
# [6] = target: T3, Adenosine receptor A1 (Homo sapiens); assay: Displacement of [3H]DPCPX from human adenosine A1 receptor expressed in CHO cell membrane at 1 uM preincubated for 4 hrs followed by [3H]DPCPX addition and measured after 0.5 hrs by radioligand displacement assay; conditions: time 4.5 hrs
# [7] = target: Adenosine receptor A2a (Homo sapiens) (UniProt P29274); assay: Displacement of [3H]ZM241385 from human adenosine A2A receptor expressed in HEK293 cell membrane at 1 uM preincubated for 4 hrs followed by [3H]ZM241385 addition and measured after 0.5 hrs by radioligand displacement assay; conditions: time 4.5 hrs
# [8] = target: T4, Adenosine receptor A3 (Homo sapiens) (UniProt P0DMS8); assay: Displacement of [3H]PSB-11 from human adenosine A3 receptor expressed in CHO cell membrane at 1 uM and measured after 0.5 hrs by radioligand displacement assay
# T4 sequence (whole entry): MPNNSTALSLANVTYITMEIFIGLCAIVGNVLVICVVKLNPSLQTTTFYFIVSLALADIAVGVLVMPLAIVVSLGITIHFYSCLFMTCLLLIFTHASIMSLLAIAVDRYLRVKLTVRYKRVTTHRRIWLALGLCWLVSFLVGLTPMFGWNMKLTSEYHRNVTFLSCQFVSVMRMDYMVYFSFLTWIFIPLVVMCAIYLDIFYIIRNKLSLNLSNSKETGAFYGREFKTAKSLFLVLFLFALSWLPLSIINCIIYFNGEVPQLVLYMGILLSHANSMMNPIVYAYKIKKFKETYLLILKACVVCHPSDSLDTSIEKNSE
# [9] = target: T4, Adenosine receptor A3 (Homo sapiens); assay: Displacement of [3H]PSB-11 from human adenosine A3 receptor expressed in CHO cell membrane at 1 uM preincubated for 4 hrs followed by [3H]PSB-11 addition and measured after 0.5 hrs by radioligand displacement assay; conditions: time 4.5 hrs
# [10] = target: T2, Adenosine receptor A2b (Homo sapiens); assay: Displacement of [3H]PSB-603 from human adenosine A2B receptor expressed in CHO cell membrane assessed as covalent adduct formation at 1 uM preincubated followed by 4 times washing treatment and then with [3H]PSB-603 exposure by radioligand displacement assay
# Method in brief: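 CHO-spap-hA2BAR membranes (80 µg protein) were shaken 2 h at 25 °C with ligand, added as a 1 µM solution, in 0.1% CHAPS/50 mM Tris-HCl pH 7.4. The washed set was pelleted, resuspended and shaken 10 min at 25 °C, repeated three times; an unwashed set was kept for comparison. Both sets then had [3H]PSB-603 (1.5 nM solution) added for 2 h at 25 °C, with nonspecific binding set by 10 µM ZM241385. Filtration, then scintillation counting.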
SMILES,Ki (Adenosine receptor A2b [1]) [nM],Ki (Adenosine receptor A2b [2]) [nM],Ratio Ki [3],Activity [4] [%],Activity [5] [%],Activity [6] [%],Activity [7] [%],Activity [8] [%],Activity [9] [%],Activity [10]
CCCn1c(=O)[nH]c2nc(-c3ccc(N=C=S)cc3)[nH]c2c1=O,2.14,0.661,3.4,25,51,97,27,15,66,
CCCn1c(=O)c2[nH]c(-c3ccc(S(=O)(=O)F)cc3)nc2n(CCC)c1=O,60.3,2.4,27.3,54,61,69,55,12,5,
CCCn1c(=O)[nH]c2nc(-c3cccc(N=C=S)c3)[nH]c2c1=O,110,2.82,74.3,0,7,16,6,58,95,
CCCn1c(=O)c2[nH]c(-c3cccc(S(=O)(=O)F)c3)nc2n(CCC)c1=O,955,158,7.1,19,52,61,23,30,43,
CCCn1c(=O)c2[nH]c(-c3ccc(N=C=S)cc3)nc2n(CCC)c1=O,24,3.24,7.7,40,77,92,39,48,96,
CCCn1c(=O)[nH]c2nc(-c3cccc(S(=O)(=O)F)c3)[nH]c2c1=O,132,13.2,10.2,20,6,36,6,14,10,
CCCn1c(=O)[nH]c2nc(-c3cccc(OS(=O)(=O)F)c3)[nH]c2c1=O,141,70.8,1.6,2,6,1,0,14,5,
CCCn1c(=O)c2[nH]c(-c3cccc(N=C=S)c3)nc2n(CCC)c1=O,617,49,19.3,47,73,96,34,89,100,
CCCn1c(=O)[nH]c2nc(-c3ccc(OS(=O)(=O)F)cc3)[nH]c2c1=O,11.7,5.5,2.2,35,17,12,24,8,8,Active
CCCn1c(=O)c2[nH]c(-c3cccc(OS(=O)(=O)F)c3)nc2n(CCC)c1=O,562,525,1.2,13,76,77,12,64,58,
CCCn1c(=O)[nH]c2nc(-c3ccc(S(=O)(=O)F)cc3)[nH]c2c1=O,7.94,0.676,12.1,52,29,41,43,7,9,Active
CCCn1c(=O)c2[nH]c(-c3ccc(OS(=O)(=O)F)cc3)nc2n(CCC)c1=O,49,51.3,1,63,79,85,69,47,49,
